Structures are written as SMILES. Where only a bound is given, the exact number is not on record here.

Series [1] is described as follows: Selectivity ratio of Ki for sigma 1 receptor in guinea pig brain membranes without cerebellum to Ki for sigma 2 receptor in Wistar Hannover rat liver membranes. Format: cell membranes. As to conditions: Membrane; call rule not given here.
For series [2], the system named is Caco-2. The experiment in a line: Efflux ratio of apparent permeability from apical to basolateral side over basolateral to apical side in human Caco2 cells at 1 to 100 uM after 120 mins. The following applies: caco-2, 2 h. Format: ADME, cell-based.
Series [3] in a line: Displacement of [3H]-DTG from sigma 2 receptor in Wistar Hannover rat liver membranes. Type of series: cell membranes, Membrane. A general note: In a radioligand displacement assay an active substance lowers the binding of a labelled ligand.
In series [4] the target is 5-hydroxytryptamine receptor 7 (Homo sapiens, UniProt P34969). In words: Displacement of [3H]-5-CT from human recombinant 5-HT7 receptor expressed in CHO-K1 cells after 120 mins. Type of series: cell-based.
Chain of 5-hydroxytryptamine receptor 7 (P34969 whole entry): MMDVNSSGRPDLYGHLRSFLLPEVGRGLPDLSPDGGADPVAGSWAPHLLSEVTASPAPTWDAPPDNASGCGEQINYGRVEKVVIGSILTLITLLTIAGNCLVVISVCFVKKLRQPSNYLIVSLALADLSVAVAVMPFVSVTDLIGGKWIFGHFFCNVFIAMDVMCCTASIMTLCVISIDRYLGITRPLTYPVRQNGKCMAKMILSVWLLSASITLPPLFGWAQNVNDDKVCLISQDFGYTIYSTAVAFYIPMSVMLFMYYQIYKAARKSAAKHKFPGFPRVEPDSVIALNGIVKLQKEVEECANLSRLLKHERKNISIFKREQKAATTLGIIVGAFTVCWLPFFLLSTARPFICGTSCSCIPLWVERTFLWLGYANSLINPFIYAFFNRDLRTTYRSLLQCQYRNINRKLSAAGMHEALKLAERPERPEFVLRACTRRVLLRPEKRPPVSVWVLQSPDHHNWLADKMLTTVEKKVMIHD
The target of series [5] is T1, Adrenergic receptor alpha-1 (Rattus norvegicus, UniProt P15823+P23944+P43140).
T1 sequence (P15823 whole entry): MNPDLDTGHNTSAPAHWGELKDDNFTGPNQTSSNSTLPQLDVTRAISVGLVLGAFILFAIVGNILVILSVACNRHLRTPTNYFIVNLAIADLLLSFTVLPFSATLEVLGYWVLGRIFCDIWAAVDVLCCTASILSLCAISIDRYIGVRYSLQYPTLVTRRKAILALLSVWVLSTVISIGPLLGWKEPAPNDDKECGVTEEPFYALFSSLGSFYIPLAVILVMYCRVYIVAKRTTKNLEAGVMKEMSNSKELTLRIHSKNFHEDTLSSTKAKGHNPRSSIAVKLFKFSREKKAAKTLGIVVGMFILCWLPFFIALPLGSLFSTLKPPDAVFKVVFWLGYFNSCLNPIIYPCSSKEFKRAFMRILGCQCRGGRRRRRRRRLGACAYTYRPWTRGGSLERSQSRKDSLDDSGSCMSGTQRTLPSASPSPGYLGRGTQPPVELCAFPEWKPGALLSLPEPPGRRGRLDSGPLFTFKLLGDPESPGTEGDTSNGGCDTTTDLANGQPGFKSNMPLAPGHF
T1 sequence (P23944 whole entry): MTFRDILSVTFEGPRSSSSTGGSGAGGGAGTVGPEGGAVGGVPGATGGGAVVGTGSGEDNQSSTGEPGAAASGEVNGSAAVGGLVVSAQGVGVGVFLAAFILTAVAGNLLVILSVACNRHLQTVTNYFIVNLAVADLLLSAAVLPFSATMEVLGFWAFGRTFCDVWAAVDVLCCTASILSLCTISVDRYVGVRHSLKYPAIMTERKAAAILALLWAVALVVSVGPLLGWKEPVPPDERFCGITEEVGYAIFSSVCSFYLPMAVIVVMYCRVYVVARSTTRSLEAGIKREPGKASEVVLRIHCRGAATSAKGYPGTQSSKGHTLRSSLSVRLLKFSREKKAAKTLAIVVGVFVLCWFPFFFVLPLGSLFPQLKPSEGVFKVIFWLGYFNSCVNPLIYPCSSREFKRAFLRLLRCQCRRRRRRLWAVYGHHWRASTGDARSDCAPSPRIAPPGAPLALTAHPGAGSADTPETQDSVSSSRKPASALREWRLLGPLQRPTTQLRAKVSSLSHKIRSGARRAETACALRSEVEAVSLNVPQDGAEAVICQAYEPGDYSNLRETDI
T1 sequence (P43140 whole entry): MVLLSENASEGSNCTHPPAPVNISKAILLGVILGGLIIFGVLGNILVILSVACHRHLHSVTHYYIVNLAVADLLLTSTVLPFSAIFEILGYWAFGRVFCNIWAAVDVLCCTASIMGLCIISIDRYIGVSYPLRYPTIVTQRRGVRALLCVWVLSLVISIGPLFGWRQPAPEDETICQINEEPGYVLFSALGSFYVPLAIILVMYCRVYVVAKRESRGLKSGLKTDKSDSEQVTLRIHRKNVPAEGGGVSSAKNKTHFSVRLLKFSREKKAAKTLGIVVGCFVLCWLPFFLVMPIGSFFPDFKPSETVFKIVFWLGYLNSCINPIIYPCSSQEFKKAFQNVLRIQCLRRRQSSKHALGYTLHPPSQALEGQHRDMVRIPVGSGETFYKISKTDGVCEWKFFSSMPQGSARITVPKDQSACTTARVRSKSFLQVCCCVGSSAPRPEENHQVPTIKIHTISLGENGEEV
In words: Displacement of [3H]-prazosin from alpha1 adrenoceptor in Wistar Hannover rat cerebral cortex membranes after 50 mins. Type of series: cell membranes, Membrane. In a few lines:
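Rat cerebral cortex membranes ([…]) with 1 nM [3H]-prazosin in 50 mM Tris-HCl pH 7.4, 120 mM NaCl, 5 mM KCl, 5 mM CaCl2, 1 mM MgCl2, plus varied drug concentrations. Incubated 50 min at 25 °C, filtered on PEI-soaked GF/C. Nonspecific binding with 10 phentolamine.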

The target in series [6] is Sigma non-opioid intracellular receptor 1 (Cavia porcellus, UniProt Q60492). The experiment in a line: Displacement of (+)-[3H]-pentazocine from sigma 1 receptor in Dunkin guinea pig brain membranes without cerebellum. Format: cell membranes, Membrane.
Chain of Sigma non-opioid intracellular receptor 1 (Q60492 whole entry): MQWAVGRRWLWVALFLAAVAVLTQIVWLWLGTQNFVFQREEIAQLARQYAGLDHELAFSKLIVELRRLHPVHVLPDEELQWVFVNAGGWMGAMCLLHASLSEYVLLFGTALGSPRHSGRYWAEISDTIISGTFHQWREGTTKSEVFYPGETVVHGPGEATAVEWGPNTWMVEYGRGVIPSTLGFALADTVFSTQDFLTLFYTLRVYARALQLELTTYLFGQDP
Series [7] has as its target T2, 5-hydroxytryptamine receptor 1A (Homo sapiens, UniProt P08908).
T2 sequence (P08908 whole entry): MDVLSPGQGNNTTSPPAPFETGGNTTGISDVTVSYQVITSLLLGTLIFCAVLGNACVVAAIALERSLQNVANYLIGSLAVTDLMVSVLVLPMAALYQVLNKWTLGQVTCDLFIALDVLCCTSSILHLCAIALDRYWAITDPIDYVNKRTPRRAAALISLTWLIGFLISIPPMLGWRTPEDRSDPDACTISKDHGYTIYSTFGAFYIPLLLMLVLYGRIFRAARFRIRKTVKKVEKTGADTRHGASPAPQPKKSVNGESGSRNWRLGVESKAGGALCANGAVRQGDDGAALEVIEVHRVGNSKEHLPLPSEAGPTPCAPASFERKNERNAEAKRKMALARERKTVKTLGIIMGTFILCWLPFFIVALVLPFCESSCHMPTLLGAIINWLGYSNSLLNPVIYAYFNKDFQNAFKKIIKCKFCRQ
In words: Displacement of [3H]-8-OH-DPAT from human recombinant 5-HT1A receptor expressed in HEK293-EBNA cells after 120 mins. Format: cell-based. The method in brief: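 HEK293-EBNA membranes ([…] protein) stably expressing human 5-HT1A, 1.0 nM [3H]-8-OH-DPAT, test compound 0.1 nM to 10 mM. Buffer 50 mM Tris-HCl pH 7.4, 5 mM MgSO4. Incubated 120 min at 37 °C, filtered on PEI-soaked GF/C. Nonspecific binding with 10 mM 5-HT.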

In series [8] the target is ATP-dependent translocase ABCB1 (Homo sapiens, UniProt P08183). In words: Activity at human MDR1 expressed in MDCK cells assessed as Calcein-AM uptake after 30 mins by fluorescence assay. Format: ADME, cell-based. The method in brief: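 P-gp interaction measured with the Calcein-AM assay in MDCK-MDR1 cells, which overexpress P-gp.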
Chain of ATP-dependent translocase ABCB1 (P08183 whole entry): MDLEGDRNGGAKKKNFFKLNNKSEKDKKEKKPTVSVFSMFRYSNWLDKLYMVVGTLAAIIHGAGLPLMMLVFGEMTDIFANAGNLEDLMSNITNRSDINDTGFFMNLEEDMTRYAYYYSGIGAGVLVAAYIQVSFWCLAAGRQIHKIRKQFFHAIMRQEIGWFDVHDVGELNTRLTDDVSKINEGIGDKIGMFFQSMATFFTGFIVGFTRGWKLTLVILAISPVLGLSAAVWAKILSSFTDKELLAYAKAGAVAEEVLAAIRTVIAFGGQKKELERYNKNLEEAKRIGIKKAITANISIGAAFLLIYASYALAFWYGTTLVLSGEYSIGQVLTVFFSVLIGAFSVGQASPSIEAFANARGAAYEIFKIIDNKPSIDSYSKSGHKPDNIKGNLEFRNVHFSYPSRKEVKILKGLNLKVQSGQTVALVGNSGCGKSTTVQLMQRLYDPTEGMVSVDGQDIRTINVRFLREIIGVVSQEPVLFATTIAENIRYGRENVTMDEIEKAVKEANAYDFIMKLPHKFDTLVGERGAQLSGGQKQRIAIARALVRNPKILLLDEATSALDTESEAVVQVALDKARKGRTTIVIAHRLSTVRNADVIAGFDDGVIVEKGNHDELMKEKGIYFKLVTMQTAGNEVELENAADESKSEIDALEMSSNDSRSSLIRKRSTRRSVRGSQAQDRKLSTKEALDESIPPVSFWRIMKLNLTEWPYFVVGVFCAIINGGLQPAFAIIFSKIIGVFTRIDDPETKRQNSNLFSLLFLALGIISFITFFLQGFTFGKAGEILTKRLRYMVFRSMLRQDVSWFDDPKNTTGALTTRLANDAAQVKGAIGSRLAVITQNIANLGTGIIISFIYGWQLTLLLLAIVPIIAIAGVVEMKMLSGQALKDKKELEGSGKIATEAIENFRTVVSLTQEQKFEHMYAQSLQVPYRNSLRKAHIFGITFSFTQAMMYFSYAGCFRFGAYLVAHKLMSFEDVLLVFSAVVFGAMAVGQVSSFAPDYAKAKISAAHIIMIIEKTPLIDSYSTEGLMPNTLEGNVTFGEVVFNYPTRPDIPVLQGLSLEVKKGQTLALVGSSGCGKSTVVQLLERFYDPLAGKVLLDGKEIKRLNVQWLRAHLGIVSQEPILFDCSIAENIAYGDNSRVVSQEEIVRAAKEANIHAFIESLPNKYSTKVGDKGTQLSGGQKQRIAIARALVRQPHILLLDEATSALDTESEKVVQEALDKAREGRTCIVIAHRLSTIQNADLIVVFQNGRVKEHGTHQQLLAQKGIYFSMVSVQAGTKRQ
Series [9] is described as follows: Drug uptake in olfactory of Wistar rat at 47 MBq, iv up to 90 mins by PET analysis. The following applies: in vivo, 1.5 h. Format: ADME, organism-based. The method in brief:
(§1)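 Male Wistar rat under isoflurane given 47 MBq (0.8 nmol) [18F]-tracer via tail vein. Head scanned 0–90 min by list-mode PET, then CT. Blocking rat received 1 mg/kg haloperidol iv just before tracer (34 MBq). 2D-OSEM reconstruction with no attenuation correction. ROI analysis gives SUV (Bq/cm3 per injected Bq/g).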

For series [10], the system named is Cerebral cortex. The experiment in a line: Drug uptake in cerebral cortex of Wistar rat at 47 MBq, iv up to 90 mins by PET analysis. Type of series: ADME, organism-based. As to conditions: in vivo, 1.5 h. In a few lines:
as §1

Series [11] in a line: Drug uptake in olfactory of Wistar rat at 47 MBq, iv up to 90 mins by PET analysis in presence of haloperidol. As to conditions: in vivo, 1.5 h. Type of series: ADME, organism-based.
Series [12] deals with Bone. The experiment in a line: Drug uptake in bone of Wistar rat at 47 MBq, iv up to 90 mins by PET analysis. Type of series: ADME, organism-based, Bone element. The following applies: in vivo, 1.5 h. The method in brief: as §1
The subject of series [13] is Cerebellum. In words: Drug uptake in cerebellum of Wistar rat at 47 MBq, iv up to 90 mins by PET analysis in presence of haloperidol. Type of series: ADME, organism-based. As to conditions: in vivo, 1.5 h.
Series [14] deals with Brain. The experiment in a line: Drug uptake in Wistar rat brain slices after 45 mins by autoradiography in presence of 0.9 uM of unlabelled 2-(3-(6,7-Dimethoxy-3,4-dihydroisoquinolin-2(1H)-yl)propyl)-5-(2-fluoroethoxy)-3,4-dihydroisoquinolin-1(2H)-one. Type of series: ADME, tissue-based. The method in brief:
(§2)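 Horizontal 20 µm cryosections of male Wistar rat brain, thawed 30 min, pre-incubated 10 min at 4 °C in 50 mM Tris-HCl pH 7.4. Incubated 45 min at rt with 9 nM [18F]-tracer in Tris-HCl/1% BSA (n = 4), alone or with blocker. Washed, air-dried, phosphor-imaged after 15 min exposure.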

Series [15] concerns Brain. The experiment in a line: Drug uptake in Wistar rat brain slices after 45 mins by autoradiography in presence of 90 uM of haloperidol. Format: ADME, tissue-based. The method in brief:
as §2

Series [16] concerns Cerebellum. The experiment in a line: Drug uptake in cerebellum of Wistar rat at 47 MBq, iv up to 90 mins by PET analysis. As to conditions: in vivo, 1.5 h. Format: ADME, organism-based. The method in brief:
as §1

Series [17] concerns Cerebellum. The experiment in a line: Drug uptake in Wistar rat cerebellum after 45 mins by autoradiography. Type of series: ADME, tissue-based. In a few lines:
as §2

For series [18], the system named is Cerebral cortex. In words: Drug uptake in cerebral cortex of Wistar rat at 47 MBq, iv up to 90 mins by PET analysis in presence of haloperidol. Type of series: ADME, organism-based. The following applies: in vivo, 1.5 h.
Series [19] deals with Cerebral cortex. The experiment in a line: Drug uptake in Wistar rat cerebral cortex after 45 mins by autoradiography. Format: ADME, tissue-based. The method in brief:
as §2

Series [20] relates to Hippocampus. The experiment in a line: Drug uptake in Wistar rat hippocampus after 45 mins by autoradiography. Format: ADME, tissue-based. The method in brief:
as §2

With `COc1cc2c(cc1OC)CN(CCCN1CCc3c(OCCF)cccc3C1=O)CC2`, in series [1], the Ratio Ki is 330. Further, in series [2], the Ratio was determined as 2.58. Moreover, the Ki (in general, the equilibrium dissociation constant of an inhibitor or competing ligand from its target) in [3] was 0.00924 µM; in [4], greater than 1 µM; in [5] it was 0.764 µM; in series [6], 3.1 µM; in series [7] it was greater than 1 µM. The concentration for a half-maximal effect (EC50) (usually the concentration at which the effect is half-maximal) in series [8] was 5 µM.
In the case of `COc1cc2c(cc1OC)CN(CCCN1CCc3c(OC)cccc3C1=O)CC2`, the Ratio Ki in series [1] worked out at 574. In addition, the Ki in [3] was found to be 0.00424 µM; in series [6], 2.44 µM.
For `COc1cc2c(cc1OC)CN(CCCN1CCc3cc(OC)c(OC)cc3C1=O)CC2`, in that order: 127, 0.0201 µM and 2.57 µM.
For `COc1ccc2c(c1)CCN(CCCN1CCc3cc(OC)c(OC)cc3C1)C2=O`, the Ratio Ki in series [1] stood at 70. Also, the Ki in [3] came out at 0.00574 µM; in [6] it was 0.402 µM.
With `COc1cc2c(cc1OC)CN(CCCN1CCc3cc(F)ccc3C1=O)CC2`, the Ratio Ki in [1] is 87. Further, the Ki in series [3] was found to be 0.00356 µM; in series [6], 0.311 µM.
For `COc1cc2c(cc1OC)CN(CCCN1CCc3cccc(OC)c3C1=O)CC2`, in that order: 101, 0.0163 µM and 1.63 µM.
For `COc1cc2c(cc1OC)CN(CCCN1CCc3c(OCC[18F])cccc3C1=O)CC2`, the Drug uptake entry in series [9] is on record as “Active”; in series [10] it was “Active”; in series [11], “Not Active”; in series [12] it was “Not Active”; in series [13] it was “Not Active”; in [14], “Not Active”. Besides, the Drug uptake result is “Not Active” in series [15]; “Active” in series [16]; “Active” in series [17]; “Not Active” in series [18]; “Active” in [19]; “Active” in series [20].
For `COc1cc2c(cc1OC)CN(CC/C=C1\CCCc3c(OC)cccc31)CC2`, the concentration giving a half-maximal response (EC50) in [8] was 1.1 µM.
